How the values were obtained:
[1] = test system: HCC 2998; assay: Cytotoxicity against human HCC2998 cells after 48 hrs by SRB assay; type: functional; settings: HCC 2998, 48 h
[2] = test system: Malme-3M; assay: Growth inhibition of human MALME-3M cells assessed as cell growth at 10^-7 M incubated for 48 hrs by sulforhodamine B assay relative to control; type: functional; settings: read-out: Activity
[3] = test system: SK-MEL-28; assay: Growth inhibition of human SK-MEL-28 cells assessed as cell growth at 10^-5 M incubated for 48 hrs by sulforhodamine B assay relative to control; type: functional; settings: SK-MEL-28, 48 h, read-out: Activity
[4] = test system: K562; assay: Growth inhibition of human K562 cells assessed as cell growth at 10^-4 M incubated for 48 hrs by sulforhodamine B assay relative to control; type: functional; settings: K562, 48 h, read-out: Activity
[5] = test system: HOP-62; assay: Growth inhibition of human HOP62 cells assessed as cell growth at 10^-7 M incubated for 48 hrs by sulforhodamine B assay relative to control; type: functional; settings: HOP-62, 48 h, read-out: Activity
[6] = test system: HL-60(TB); assay: Growth inhibition of human HL-60(TB) cells assessed as cell growth at 10^-8 M incubated for 48 hrs by sulforhodamine B assay relative to control; type: functional; settings: HL-60, 48 h, read-out: Activity
[7] = test system: MDA-MB-231; assay: Growth inhibition of human MDA-MB-231 cells assessed as cell growth at 10^-6 M incubated for 48 hrs by sulforhodamine B assay relative to control; type: functional; settings: MDA-MB-231, 48 h, read-out: Activity
[8] = test system: 786-0; assay: Cytotoxicity against human 786-0 cells after 48 hrs by SRB assay; type: functional; settings: 786-0, 48 h
[9] = test system: RXF 393; assay: Growth inhibition of human RXF393 cells assessed as cell growth at 10^-8 M incubated for 48 hrs by sulforhodamine B assay relative to control; type: functional; settings: RXF 393, 48 h, read-out: Activity
[10] = test system: K562; assay: Growth inhibition of human K562 cells assessed as cell growth at 10^-8 M incubated for 48 hrs by sulforhodamine B assay relative to control; type: functional; settings: K562, 48 h, read-out: Activity
[11] = test system: SN12C; assay: Growth inhibition of human SN12C cells assessed as cell growth at 10^-6 M incubated for 48 hrs by sulforhodamine B assay relative to control; type: functional; settings: read-out: Activity
[12] = test system: OVCAR-5; assay: Growth inhibition of human OVCAR5 cells assessed as cell growth at 10^-6 M incubated for 48 hrs by sulforhodamine B assay relative to control; type: functional; settings: OVCAR-5, 48 h, read-out: Activity
[13] = test system: COLO 205; assay: Growth inhibition of human COLO205 cells assessed as cell growth at 10^-7 M incubated for 48 hrs by sulforhodamine B assay relative to control; type: functional; settings: COLO 205, 48 h, read-out: Activity
[14] = test system: HOP-62; assay: Growth inhibition of human HOP62 cells assessed as cell growth at 10^-8 M incubated for 48 hrs by sulforhodamine B assay relative to control; type: functional; settings: HOP-62, 48 h, read-out: Activity
[15] = test system: MDA-MB-231; assay: Cytotoxicity against human MDA-MB-231 cells after 48 hrs by SRB assay; type: functional; settings: MDA-MB-231, 48 h
[16] = test system: SK-MEL-28; assay: Cytotoxicity against human SK-MEL-28 cells after 48 hrs by SRB assay; type: functional; settings: SK-MEL-28, 48 h
[17] = test system: SNB-75; assay: Cytotoxicity against human SNB75 cells after 48 hrs by SRB assay; type: functional; settings: SNB-75, 48 h
[18] = test system: CCRF-CEM; assay: Antiproliferative activity against human CEM cells after 72 hrs by Coulter counter method; type: functional, cell-based
In short: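 Cell count assay in 96-well microtiter plates; (5–7.5) × 10⁴ tumor cells per well plus test compound. Cells proliferated at 37 °C in humidified CO₂-controlled atmosphere, 48 h for murine leukemia L1210, 72 h for human lymphocytic CEM and cervix carcinoma HeLa. Counted by Coulter counter; IC₅₀ is the concentration that inhibits proliferation by 50%.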

[19] = test system: A549; assay: Growth inhibition of human A549/ATCC cells assessed as cell growth at 10^-8 M incubated for 48 hrs by sulforhodamine B assay relative to control; type: functional; settings: A549, 48 h, read-out: Activity
[20] = test system: HCC 2998; assay: Growth inhibition of human HCC2998 cells assessed as cell growth at 10^-7 M incubated for 48 hrs by sulforhodamine B assay relative to control; type: functional; settings: HCC 2998, 48 h, read-out: Activity
[21] = test system: SF-539; assay: Growth inhibition of human SF539 cells assessed as cell growth at 10^-7 M incubated for 48 hrs by sulforhodamine B assay relative to control; type: functional; settings: SF-539, 48 h, read-out: Activity
[22] = test system: IGROV-1; assay: Growth inhibition of human IGROV1 cells assessed as cell growth at 10^-8 M incubated for 48 hrs by sulforhodamine B assay relative to control; type: functional; settings: IGROV-1, 48 h, read-out: Activity
[23] = test system: SR; assay: Cytotoxicity against human SR cells after 48 hrs by SRB assay; type: functional
[24] = test system: RXF 393; assay: Cytotoxicity against human RXF393 cells after 48 hrs by SRB assay; type: functional; settings: RXF 393, 48 h
[25] = test system: SF-539; assay: Cytotoxicity against human SF539 cells after 48 hrs by SRB assay; type: functional; settings: SF-539, 48 h
[26] = test system: SF-539; assay: Growth inhibition of human SF539 cells assessed as cell growth at 10^-8 M incubated for 48 hrs by sulforhodamine B assay relative to control; type: functional; settings: SF-539, 48 h, read-out: Activity
[27] = read-out: LC50 (the source's name)
[28] = read-out: pLC50 (the source's name) (converted)

`C#C[C@@]1(O)[C@@H](CO)O[C@@H](n2cc(Cl)c3c(N)ncnc32)[C@@H]1O` was tested, and the GI50 ([1]; read-out: GI50) was 182 to 191 nM, the CC50 [1, 27] was greater than 100000 nM and the TGI ([1]; read-out: TGI) was 501 to 565 nM. It also gave a growth at 0.1 µM [2] of 79 to 80%, a growth at 10 µM [3] of 44 to 45% and a growth at 100 µM [4] of 7 to 8%. For the same molecule, the growth at 0.1 µM [5] was 74 to 86%, the growth at 0.01 µM [6] was 83 to 85% and the growth at 1 µM [7] was -4%. The GI50 ([8]; read-out: GI50) was 308 to 336 nM, the LC50 (lethal concentration, 50% cell kill) ([8]; read-out: LC50) was 5210 to 5700 nM and the TGI ([8]; read-out: TGI) was 1310 to 1340 nM. For the same molecule, the growth at 0.01 µM [9] was 101 to 108%, the growth at 0.01 µM [10] was 93 to 97% and the growth at 1 µM [11] was 5 to 11%. It also gave a growth at 1 µM [12] of 23 to 38%, a growth at 0.1 µM [13] of 43 to 69% and a growth at 0.01 µM [14] of 88 to 90%. The GI50 ([15]; read-out: GI50) was 148 to 193 nM, the CC50 [15, 27] was greater than 100000 nM and the TGI ([15]; read-out: TGI) was 893 to 1010 nM. The GI50 ([16]; read-out: GI50) was 469 to 706 nM, the TGI ([16]; read-out: TGI) was 57100 to 89400 nM and the CC50 [16, 28] was greater than 100000 nM. For the same molecule, the GI50 ([17]; read-out: GI50) was 258 to 310 nM, the CC50 [17, 27] was 1800 to 3210 nM and the TGI ([17]; read-out: TGI) was 574 to 888 nM. For the same molecule, the IC50 [18] was 12 nM, the growth at 0.01 µM [19] was 98 to 105% and the growth at 0.1 µM [20] was 79 to 80%. The growth at 0.1 µM [21] was 90 to 98%, the growth at 0.01 µM [22] was 91 to 94% and the GI50 ([23]; read-out: GI50) was 61.1 to 87.3 nM. For the same molecule, the TGI ([23]; read-out: TGI) was greater than 100000 nM, the CC50 [23, 28] was greater than 100000 nM and the TGI ([23]; read-out: pTGI) was greater than 100000 nM. For the same molecule, the GI50 ([24]; read-out: GI50) was 299 to 485 nM, the TGI ([24]; read-out: TGI) was 813 to 2010 nM and the CC50 [24, 28] was greater than 100000 nM. It also gave a GI50 ([25]; read-out: GI50) of 299 to 351 nM, a CC50 [25, 27] of 21900 to 33900 nM and a TGI ([25]; read-out: TGI) of 1300 to 1610 nM. It also gave a growth at 0.01 µM [26] of 88 to 92%.
